# This is a sample that favours compounds with a hit; in the whole collection about 4.1% have one here.
# Cl transport mod = modulators of human KCC2 chloride dependent transport. Q9H2X9. KCC2 cells, thallium flux FluoZin-2 fluorescence. B-score of Tl+ flux slope (higher = more flux/activation; lower = inhibition) at 10 µM. hit rate 2.2% among 190,000. AID 1456;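 active = thallium flux slope and its plate-corrected score both differing from the plate sample mean at a set confidence after two filtering rounds, in either direction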;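 also: slope of fluorescence scaled to starting intensity during 10 to 20 s after thallium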
# Target sequence (Q9H2X9 whole entry, looked up): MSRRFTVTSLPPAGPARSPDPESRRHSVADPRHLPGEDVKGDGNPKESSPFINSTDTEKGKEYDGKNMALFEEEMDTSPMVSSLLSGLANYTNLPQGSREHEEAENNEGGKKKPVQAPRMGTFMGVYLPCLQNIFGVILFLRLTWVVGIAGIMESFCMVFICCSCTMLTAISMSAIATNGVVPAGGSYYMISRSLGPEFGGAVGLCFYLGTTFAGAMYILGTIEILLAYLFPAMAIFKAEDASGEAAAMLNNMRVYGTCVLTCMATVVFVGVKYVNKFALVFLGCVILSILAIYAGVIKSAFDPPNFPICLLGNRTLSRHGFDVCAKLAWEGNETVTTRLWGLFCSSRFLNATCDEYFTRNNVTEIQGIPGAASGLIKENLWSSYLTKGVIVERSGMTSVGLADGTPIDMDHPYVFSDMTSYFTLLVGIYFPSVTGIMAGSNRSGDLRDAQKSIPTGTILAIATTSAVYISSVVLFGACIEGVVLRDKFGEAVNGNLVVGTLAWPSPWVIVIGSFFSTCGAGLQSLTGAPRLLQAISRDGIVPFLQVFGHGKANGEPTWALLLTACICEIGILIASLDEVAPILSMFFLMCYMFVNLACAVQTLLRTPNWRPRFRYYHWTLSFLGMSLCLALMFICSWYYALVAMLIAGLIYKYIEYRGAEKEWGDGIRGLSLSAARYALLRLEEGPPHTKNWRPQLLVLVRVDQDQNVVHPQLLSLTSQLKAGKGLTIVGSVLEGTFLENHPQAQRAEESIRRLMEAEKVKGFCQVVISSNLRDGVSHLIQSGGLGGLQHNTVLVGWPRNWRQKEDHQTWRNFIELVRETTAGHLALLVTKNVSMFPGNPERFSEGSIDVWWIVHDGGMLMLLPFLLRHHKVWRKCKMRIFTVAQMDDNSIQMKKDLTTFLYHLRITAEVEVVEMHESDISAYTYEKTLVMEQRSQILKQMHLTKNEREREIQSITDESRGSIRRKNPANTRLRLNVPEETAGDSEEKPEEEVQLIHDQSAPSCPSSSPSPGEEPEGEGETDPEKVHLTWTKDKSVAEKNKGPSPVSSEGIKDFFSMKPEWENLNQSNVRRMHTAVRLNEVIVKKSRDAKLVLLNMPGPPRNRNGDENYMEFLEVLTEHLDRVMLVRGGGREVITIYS
# DTT redox prof = compounds producing H2O2 with reducing agent – biochemical, NIH compound library profiling, artefact control for MLSCN library redox annotation, primary screen | hit rate 0.03% among 200,000 | AID 878 | activation, % at 10 µM | DTT-dependent redox cycling H2O2, phenol red/HRP absorbance; 100% = 100 µM peroxide control, 0% = buffer;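 active = activation of at least 50% relative to the plate's high and low controls in the primary single-dose screen; inactive = activation below 50%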;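 also: compound incubated with DTT at 0.8 mM final as the reducing agent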
# ROMK mod = modulates human ROMK potassium channel activity; Tet-inducible ROMK, thallium flux fluorescence; actives lie on both sides; P48048; B-score at 10 µM; hit rate 2% among 130,000; AID 1918;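 active = signal ratio slope over the read window, or its plate-corrected B-score, at least 3 SD from the plate mean, either direction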;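 also: B-score of the F/F0 ratio slope over 7 to 12 s after thallium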
# Dynein cargo inh = blocks dynein driven cargo transport along microtubules | 3617.4 mouse cells, GR-EGFP nuclear translocation imaging; test concentration mostly 20 µM; stimulated with dexamethasone, 1 µM; hits give low values | z-score, hits read low | hit rate 0.47% among 220,000;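 active = plate z-score of nuclear minus cytoplasmic receptor signal below a set negative limit, without overly bright fluorescence or cell loss, cut at about -3.5 in these data, passing the limit was not always enough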;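 also: z-score of nuclear minus cytoplasmic ring GR-EGFP intensity difference per well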
#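 Buffer or medium – tet-free medium with charcoal-stripped serum · Signal – automated 10x imaging of fixed Hoechst-stained cells · Also added – dexamethasone agonist, 1.0 µM final, for 30 min · Incubation – induction 48 h, compound 1 h, agonist 30 min · Read-out – GR-EGFP nuclear translocation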
# Autophagy mod = modulators of autophagy. MEF GFP-LC3 puncta imaging; test concentration mostly 10 µM. calls only at 10 µM (by protocol). hit rate 0.98% among 190,000;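 active = percentage of spot-positive cells more than 3 SD above its plate mean, without a fluorescence outlier flag or 80% toxicity; inconclusive = no clear call, values can overlap the other calls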
# ROMK retest = retested hit modulating human ROMK potassium channel. shares compounds with ROMK mod. ROMK thallium flux, fluorescence ratio; hits give low values. normalized thallium flux (F/F0 slope) at 10 µM. hit rate 54% among 3,000. AID 1917;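 active = Flux at 10 µM at least 3 SD below or above vehicle control mean in one or both replicates; inconclusive = no clear call, values can overlap the other calls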
# A number is an active result; . = inactive; ? = inconclusive; / = not tested or not shown; + = active, no number.
SMILES,Cl transport mod,DTT redox prof,ROMK mod,Dynein cargo inh,Autophagy mod,ROMK retest
COc1cc(/C=C(\C#N)c2nc3ccccc3[nH]2)cc(OC)c1O,/,.,/,.,.,0.0384
Cc1ccc(OCC(=O)NCc2cccs2)c([N+](=O)[O-])n1,.,.,.,.,.,/
COc1ccccc1/C=N/N1C(=O)C(CC(=O)Nc2ccc([N+](=O)[O-])cc2OC)SC1=Nc1cccc(C)c1C (stereo unspecified),.,.,2.75,.,.,.
COc1cc(/C=C2\C(=N)N3N=CSC3=NC2=O)cc(Br)c1OC(=O)c1ccco1,.,.,-10,.,.,0.032
N#Cc1nc(-c2cccc3ccccc23)oc1NCCN1CCCCC1,.,.,-3.4,.,.,0.065
O=C1/C(=C/c2ccncc2)CCc2ccccc21,.,/,.,.,/,/
COc1cc(CN2CCN(Cc3ccc([N+](=O)[O-])cc3)CC2)c([N+](=O)[O-])cc1OC,.,.,-4.3,.,.,0.044
CSCCC(NS(=O)(=O)c1ccc(Cl)cc1)C(=O)OCC(=O)N1CCOCC1 (stereo unspecified),.,.,6.3,.,.,.
Cc1cccc(NC(=O)C2CCCN2C(=O)NC2CCCCC2)c1 (stereo unspecified),.,.,.,.,.,/
CC(=O)C1C(=O)c2c(cccc2[N+](=O)[O-])C1=Nc1ccc(S(N)(=O)=O)cc1 (stereo unspecified),/,.,.,.,.,/
COc1ccccc1CCNC(=O)CSc1nnc2ccc(-c3ccncc3)nn12,.,.,.,.,.,/
CCC[N+](CC#Cc1ccccc1)(CCC)CC(=O)c1ccc(Cl)cc1,.,.,-3,.,.,0.063
CCCCCCCCCCCCCCCCn1cc[n+](CC(C)=O)c1,.,.,-4.86,.,.,0.063
O=c1c2ccccc2c(C=Nc2ccc(O)cc2)c(O)n1Cc1ccccc1,.,/,-4.6,.,/,0.041
CCOc1ccc(OCCCCn2cnc3ccccc3c2=O)cc1,.,.,.,.,.,/
COc1ccc(/C=N/NC(=O)CN2CCCc3ccccc32)c(OC)c1,.,/,/,.,/,/
O=C(COc1ccc(Oc2ccccc2)cc1)NCc1cn2ccccc2n1,.,.,2.9,.,.,.
CC1CCC2C(=O)N(c3ccc(NC4CCN(Cc5ccccc5)CC4)c([N+](=O)[O-])c3)C(=O)C2C1 (stereo unspecified),.,.,/,.,.,/
O=c1[nH]cc(NCCNc2ncc(C(F)(F)F)cc2Cl)c(=O)[nH]1,.,.,.,.,.,/
Brc1ccc2c(c1)CNc1c(ncnc1N1CCOCC1)O2,.,.,/,.,.,.
Cc1cccc(Nc2ncccc2C(=O)O)c1C,.,.,/,.,.,.
O=C(CSc1nc2ccccc2[nH]1)N=Nc1c(O)[nH]c2ccccc12,.,.,.,.,.,/
CC1=CC2=NC(=O)/C(=C/c3cccs3)C(=N)N2O1,.,/,/,.,/,/
CC1(C)CC(/C=C/c2ccccc2)=Nc2ccccc2N1,.,/,/,.,/,0.036
O=C(NCc1ccc(F)cc1)C(Cc1ccccc1)n1cccc1 (stereo unspecified),.,/,/,.,/,/
SMILES,Cl transport mod,DTT redox prof,ROMK mod,Dynein cargo inh,Autophagy mod,ROMK retest
COc1ccc2[nH]c(-c3cccc(F)c3)cc(=O)c2c1,.,.,4,.,.,.
COc1cc(CNc2ccc(N3CCCC3)cc2)cc(Cl)c1OC,.,.,4,.,.,.
Cc1c(/C=N/NC(=O)C(NC(=O)c2ccc3c(c2)OCO3)C(C)C)c2ccccc2n1C (stereo unspecified),.,.,1.6,.,.,.
O=C(C1CCN(C2CC(=O)N(c3cccc(Cl)c3)C2=O)CC1)N1CCCC1 (stereo unspecified),.,.,/,.,.,/
Brc1ccc2ncnc(Nc3ccc(N4CCOCC4)cc3)c2c1,/,.,/,.,.,/
COc1ccc(C2C=C(c3ccccc3)Nc3nnnn32)cc1 (stereo unspecified),/,.,.,.,.,/
Cc1cccc(S(=O)(=O)Nc2ccc(-c3nc4ccc(C)cc4s3)cc2)c1,.,.,/,.,.,.
Cc1ccc(C(C(=O)NC2CCCC2)N(Cc2ccc3c(c2)OCO3)C(=O)c2snc(C(N)=O)c2N)cc1 (stereo unspecified),/,/,/,.,/,/
C/C(=C1/SC(=S)N(CCC(=O)O)C1=O)c1ccc(O)cc1,.,.,/,.,.,/
O=C(Cn1cnc2c(nnn2Cc2ccc(Cl)cc2)c1=O)N1CCCc2ccccc21,.,.,.,.,.,/
O=C(Nc1ccc[n+](CC(=O)c2cccc3ccccc23)c1)c1ccccc1,.,.,-2.8,.,.,0.056
COCCCN1CN(S(=O)(=O)c2cccs2)c2nc3ccccc3nc21,.,/,.,.,/,/
Cc1ccc(N=Nc2c(C)[nH][nH]c2=O)c(C)c1,.,.,1.27,.,.,.
c1ccc2nc3c(cc2c1)CCCCC3,.,/,/,.,/,.
Cn1cccc1/C=C1\SC(=Nc2cccc(O)c2)NC1=O,.,/,-2.3,.,/,.
Cc1ccc2[nH]c(-c3cccc(F)c3)cc(=O)c2c1,.,.,3.1,.,.,.
Cc1ccc(/C=N/NC(=S)NCCc2ccccc2)s1,.,.,.,.,.,/
O=C(NCc1nnc(SCc2ccc(F)cc2)n1-c1ccccc1)C12CC3CC(CC(C3)C1)C2,.,.,-2.46,.,.,0.0559
COc1cccc(-c2cc(C(F)(F)F)n3nc(C(=O)N4CCCCC4c4cccnc4)cc3n2)c1 (stereo unspecified),.,.,.,.,.,/
O=C(NCc1ccncc1)C(=O)N/N=C/c1cccnc1,.,.,.,.,.,/
Cc1ccc(OCC(=O)Nc2cccc(S(=O)(=O)N3CCCCCC3)c2)c([N+](=O)[O-])n1,.,.,.,.,.,/
N#C[C@H]1[C@H](c2ccccc2)[C@](C#N)(C(=O)c2ccccc2)[C@@H]2C=Cc3ccccc3N21,.,.,-2.8,.,.,.
O=C(Cc1nc2ccccc2[nH]1)c1cccc([N+](=O)[O-])c1,.,/,/,.,/,?
CCN(CC)S(=O)(=O)c1ccc(N2CCOCC2)c(NC(=O)c2cccc3ccccc23)c1,.,.,/,.,.,/
O=C(NC1CCCC1)c1n[nH]c2ccccc12,.,.,.,.,.,/
SMILES,Cl transport mod,DTT redox prof,ROMK mod,Dynein cargo inh,Autophagy mod,ROMK retest
CCCCN(CC)S(=O)(=O)c1ccc(C(=O)N(CCCN(C)C)c2nc3cc(C)cc(C)c3s2)cc1,.,.,-3.8,.,+,0.054
O=C(Cc1ccc(-n2cccc2)cc1)NCc1cccs1,/,.,3.4,.,.,?
Cn1nc(C(F)(F)F)c(C#N)c1N1CCN(c2ccccc2)CC1,.,.,-3.1,.,.,0.063
O=C(NC1CCCCCC1)c1c2c(nc3ccccc13)CCN(Cc1ccccc1)C2,.,.,-4.3,.,.,0.062
CC1=CC(C)(C)N(C(=O)CCl)c2cc(C)ccc21,.,.,.,.,.,/
COc1ccc(NC(=O)CN(C)CC(=O)Nc2ccc(Cl)cc2F)cc1,.,.,.,.,.,/
C/C(=N\NC(=O)CC#N)c1cc2ccc(O)cc2oc1=O,.,.,-3.4,.,.,0.056
CCCc1nc(SCC(=O)N2CCCc3ccccc32)c2c(=O)n(C)c(=O)n(C)c2n1,.,.,/,.,/,0.057

# Screening data as filed in PubChem BioAssay.
